# From ChEMBL document CHEMBL1138240, “Identifying merozoite surface protein 4 and merozoite surface protein 7 Plasmodium falciparum protein family members specifically binding to human erythrocytes suggests a new malarial parasite-redundant survival mechanism” (J Med Chem, 2007)
# Active and inactive are the calls of the source. The rule behind the calls is not given here. Peptide text beside a SMILES is read from it.
# How the values were obtained:
# [1] = Binding affinity to 52 kDa erythrocyte membrane protein in human erythrocytes; format: cell-based
# Procedure, shortened: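 Saturation binding used RBC at 1.5 × 10^7 cell/µL with 125I-peptide at 0–1800 nM, with or without 200-fold excess unlabeled peptide, for 90 min. Free label was sampled from the supernatant. Cells were washed twice with HBS and bound counts were measured by gamma counting, in triplicate. Affinity constant and sites per cell came from saturation curves; Hill coefficient came from a Hill plot.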
# Erythrocyte [2] = assay: Binding affinity to 52 kDa erythrocyte membrane protein in neuraminidase treated human erythrocytes at 1 mg/mL after 1 hr relative to control; format: cell-based
# Erythrocyte [3] = assay: Binding affinity to 52 kDa erythrocyte membrane protein in trypsin treated human erythrocytes at 1 mg/mL after 1 hr relative to control; format: cell-based
# Procedure, shortened: (§1)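 Human RBC (1.5 × 10^7 cell/µL in HBS pH 7.2, 1 mL) were treated for 1 h at 37 °C with shaking. […] used neuraminidase at 150 µU/mL. […] used trypsin and chymotrypsin at 1 mg/mL final. Cells were spun and washed thrice with HBS, then tested in the 125I-peptide binding assay. Specific binding is given as % of untreated-RBC control.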
# Erythrocyte [4] = assay: Binding affinity to 52 kDa erythrocyte membrane protein in chymotrypsin treated human erythrocytes at 1 mg/mL after 1 hr relative to control; format: cell-based; procedure, shortened: as §1
# Plasmodium falciparum [5] = assay: Inhibition of Plasmodium falciparum FCB2 merozoite invasion of human erythrocytes at 200 uM; format: functional
# Procedure, shortened: (§2)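 Sorbitol-synchronized P. falciparum FCB-2 was grown to late schizonts and set at 0.5% parasitemia and 5% hematocrit in RPMI 1640 with 10% O+ plasma. Peptides were added at 100 or 200 µM, in triplicate. Plates were incubated 18 h at 37 °C under 5% O2/5% CO2/90% N2. RBC were stained with hydroethidine 15 µg/mL for 30 min, washed, and read by flow cytometry (FL2). Values are mean ± SD of three experiments.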
# Plasmodium falciparum [6] = assay: Inhibition of Plasmodium falciparum FCB2 merozoite invasion of human erythrocytes at 100 uM; format: functional; set-up: scale not given: the % may be the effect or the level left; procedure, shortened: as §2
# Erythrocyte [7] = assay: Displacement of [125I]MSP-4 20494 peptide from 52 kDa erythrocyte membrane protein in human erythrocytes at 30 uM; format: cell-based
# Procedure, shortened: (§3)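 Competition used 125I-labeled MSP-4 peptide 20494 at 300 nM with 1 × 10^7 human RBC. Unlabeled competitor peptides were present at 3–30 µM. Incubation was 90 min at room temperature. Cells were washed three times with HBS and cell-bound radioactivity was counted on a gamma counter.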
# Plasmodium falciparum [8] = assay: Inhibition of Plasmodium falciparum FCB2 merozoite invasion of human erythrocytes at 0.5 mg/mL; format: functional
# Procedure, shortened: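 Sorbitol-synchronized FCB-2 cultures grown to late schizont stage at 0.5% parasitemia and 5% hematocrit in RPMI 1640 with 10% O-positive plasma. Agent added in triplicate, then incubated 18 h at 37 °C under 5% O2/5% CO2/90% N2. Erythrocytes stained with 15 µg/mL hydroethidine for 30 min at 37 °C. Invasion read by flow cytometry (FL2).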
# Plasmodium falciparum [9] = assay: Inhibition of Plasmodium falciparum FCB2 merozoite invasion of human erythrocytes at […]; format: functional
# Erythrocyte [10] = assay: Displacement of [125I]MSP-4 20494 peptide from 52 kDa erythrocyte membrane protein in human erythrocytes; format: cell-based; procedure, shortened: as §3
Molecule,Kd [1],Activity (Erythrocyte [2]),Activity (Erythrocyte [3]),Activity (Erythrocyte [4]),Activity (Erythrocyte [7]),Activity (Erythrocyte [10]),inhibition at 200 µM (Plasmodium falciparum [5]),Activity (Plasmodium falciparum [6]),inhibition at 500 µg/mL (Plasmodium falciparum [8]),inhibition (Plasmodium falciparum [9])
CC(C)C[C@H](NC(=O)[C@H](CCCCN)NC(=O)[C@H](CC(=O)O)NC(=O)[C@H](CC(=O)O)NC(=O)CNC(=O)[C@H](CS)NC(=O)CN)C(=O)N[C@@H](CS)C(=O)N[C@@H](CCC(=O)O)C(=O)N[C@@H](Cc1ccc(O)cc1)C(=O)N[C@H](C(=O)NCC(=O)N[C@@H](CC(N)=O)C(=O)N[C@@H](CCCNC(=N)N)C(=O)N[C@@H](CCCNC(=N)N)C(=O)N[C@H](C(=O)N[C@@H](CCCCN)C(=O)N[C@@H](CS)C(=O)N[C@@H](CCCCN)C(=O)N[C@@H](CS)C(=O)N[C@@H](CCCCN)C(=O)O)C(C)C)C(C)C (H-GCGDDKLCEYVGNRRVKCKCK-OH),–,–,–,–,–,–,18%,3%,–,–
CCN(CC)CCCC(C)Nc1ccnc2cc(Cl)ccc12 (centres undefined) [CHLOROQUINE],–,–,–,–,–,–,–,–,100%,–
O=C(O)CN(CCOCCOCCN(CC(=O)O)CC(=O)O)CC(=O)O [EGTAZIC ACID],–,–,–,–,–,–,–,–,–,83%
H-KNVHVLINGNSIIDEIEKNEY-OH,–,–,–,–,–,–,29%,10%,–,–
H-MRILGEEKPNVDGVSTSNTPY-OH,–,–,–,–,–,–,11%,9%,–,–
H-MWIVKFLIVVHFFIICTINFY-OH,–,–,–,–,–,inactive,–,–,–,–

# Continued, in another order:
Kd [1],Activity (Erythrocyte [2]),Activity (Erythrocyte [3]),Activity (Erythrocyte [4]),Activity (Erythrocyte [7]),Activity (Erythrocyte [10]),Molecule,inhibition at 200 µM (Plasmodium falciparum [5]),Activity (Plasmodium falciparum [6]),inhibition at 500 µg/mL (Plasmodium falciparum [8]),inhibition (Plasmodium falciparum [9])
0.47 µM,73%,57%,133%,50%,–,CC(C)C[C@H](NC(=O)[C@H](CCCCN)NC(=O)[C@H](Cc1ccc(O)cc1)NC(=O)CNC(=O)[C@H](CCC(=O)O)NC(=O)[C@H](CCCCN)NC(=O)[C@H](CS)NC(=O)[C@H](CCCCN)NC(=O)[C@H](CS)NC(=O)[C@H](CCCCN)NC(=O)[C@@H](NC(=O)[C@H](CCCNC(=N)N)NC(=O)[C@H](CCCNC(=N)N)NC(=O)[C@H](CC(N)=O)NC(=O)CNC(=O)[C@@H](NC(=O)[C@H](Cc1ccc(O)cc1)NC(=O)[C@@H](N)CCC(=O)O)C(C)C)C(C)C)C(=O)N[C@@H](CCC(=O)O)C(=O)NCC(=O)O (H-EYVGNRRVKCKCKEGYKLEG-OH),20%,16%,–,–
0.55 µM,105%,174%,223%,–,–,H-IKNKKLEKLKNIVSGDFVGNY-OH,68%,22%,–,–
–,73%,0%,34%,–,–,H-KDKEYHEQFKNYIYGVYSYA-OH,24%,7%,–,–
0.45 µM,100%,10%,0%,–,–,H-KPEEEYKKFLEYSFNLLNTM-OH,49%,9%,–,–
–,57%,88%,73%,–,–,H-KQNSHLSEKKIKPEEEYKKF-OH,83%,22%,–,–
0.6 µM,105%,0%,160%,–,–,H-NLGLFGKNVLSKVKAQSETDY-OH,59%,9%,–,–
